Only some compounds are listed: those with a hit (about 1.5% of all), similar ones and a draw of the others.
GalR3 antag – antagonists of human GalR3. 360,000 compounds, 0.44% hits. inhibition, % at 3 µM. AID 651719. HEK293 GalR3-CNG cAMP membrane potential fluorescence; galR3 body fused to GalR1 C-terminus;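 active means inhibition above the screen-wide average plus 3 SD, cut at about 13% in these data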;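 further: forskolin and galanin both at EC90 stimulate the cells; cAMP rise reported by CNG channel membrane potential dye signal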
Target sequence (O60755 1-299 limits assumed): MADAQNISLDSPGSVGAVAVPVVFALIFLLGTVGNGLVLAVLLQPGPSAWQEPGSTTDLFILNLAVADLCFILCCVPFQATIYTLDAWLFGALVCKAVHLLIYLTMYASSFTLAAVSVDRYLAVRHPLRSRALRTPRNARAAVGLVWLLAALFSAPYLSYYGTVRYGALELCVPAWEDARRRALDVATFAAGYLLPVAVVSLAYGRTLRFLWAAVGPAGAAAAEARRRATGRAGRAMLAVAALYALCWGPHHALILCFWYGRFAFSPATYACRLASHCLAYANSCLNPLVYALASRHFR
NR2E3 ag-1 – human photoreceptor-specific nuclear receptor agonism. CHO-S Gal4-NCOR/VP16-NR2E3 two-hybrid, luciferase. Q9Y5X4. 360,000 compounds, 0.35% hits. inhibition of corepressor binding, % at 3.98 µM;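 active means inhibition above the mean of all tested compounds plus 3 SD, cut at about 70% in these data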;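 further: higher means lower luciferase signal from less NR2E3 corepressor binding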
NR2E3 ag-2 – activates human photoreceptor nuclear receptor NR2E3; AID 2300; 320,000 compounds, 0.12% hits; inhibition of corepressor binding, % at 4.78 µM; GST-NR2E3/biotin-RetCOR TR-FRET, 1536-well;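 active means percent inhibition above the cutoff of mean plus 3 SD of all tested compounds, set per screening campaign, cut at about 20% in these data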
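Test system – NR2E3–RetCOR corepressor complex · Quantity – NR2E3 fusion 1.35 nM · Buffer or medium – Tris pH 7.5 · Incubation – Compound–protein incubation for 5 h at 4 °C · Technique – TR-FRET, Eu(K)-anti-GST donor, streptavidin-D2 acceptor, ex 340, em 617/671 nm · Evaluation – percent inhibition of 671/617 nm emission ratio versus biotin and DMSO controls · Plate – 1536-well format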
Jurkat NFkB inh – lowers PMA/ionomycin-induced NF-kB signal in Jurkat cells; PMA/ionomycin-induced NF-kB luciferase reporter, luminescence; inhibition, % at 4 µM; 330,000 compounds, 0.53% hits; in the data active means inhibition above about 50%
JMJD2C inh – inhibitors of human GASC-1 (JMJD2C) demethylase | Q9H3R0 | GST-JMJD2C(1-420) H3K9me3 demethylation, DELFIA europium | inhibition, % at 2.35 µM | 330,000 compounds, 0.069% hits | AID 2099;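 active means more than half of a compound's replicate wells show inhibition beyond 50%, single wells judged on their own value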;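 further: signal counts dimethyl H3K9 product captured on neutravidin plate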
Target sequence (Q9H3R0 1-420 limits assumed): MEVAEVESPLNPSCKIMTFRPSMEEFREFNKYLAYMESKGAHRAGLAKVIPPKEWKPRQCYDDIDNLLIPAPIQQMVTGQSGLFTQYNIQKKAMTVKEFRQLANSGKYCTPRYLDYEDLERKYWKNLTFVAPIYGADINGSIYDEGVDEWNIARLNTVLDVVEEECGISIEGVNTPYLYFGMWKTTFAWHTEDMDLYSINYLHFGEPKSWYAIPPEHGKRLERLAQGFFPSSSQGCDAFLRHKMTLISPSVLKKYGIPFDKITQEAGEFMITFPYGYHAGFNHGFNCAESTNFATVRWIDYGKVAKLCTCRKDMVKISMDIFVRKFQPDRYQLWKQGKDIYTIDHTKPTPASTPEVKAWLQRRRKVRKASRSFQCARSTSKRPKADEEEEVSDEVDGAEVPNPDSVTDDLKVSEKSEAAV
697 NFkB inh – inhibitors of the PMA/ionomycin-induced NF-kB reporter in 697 B cells. 330,000 compounds, 0.33% hits. 697 B-cell NF-kB luciferase reporter, 16 h. inhibition, % at 4 µM. AID 435022; in the data active means inhibition above about 35%
NR2E3 ag conf – NR2E3 agonism confirmed in two-hybrid assay; CHO-S mammalian two-hybrid NR2E3-NCOR, luciferase luminescence; shares compounds with NR2E3 ag-1; inhibition, % at 3.98 µM; 2,300 compounds, 51% hits;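 active means average inhibition above a cutoff equal to the mean inhibition of all tested compounds plus one SD, cut at about 70% in these data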
GAL4-VP16 luc – GAL4-VP16 reporter inhibition in NR2E3 agonist counterscreen; shares compounds with NR2E3 ag-1; CHO-S GAL4-VP16 luciferase reporter, luminescence; inhibition, % at 3.98 µM; 2,300 compounds, 29% hits; AID 624379;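 active means mean inhibition above a cutoff equal to the average over all tested compounds plus one standard deviation, cut at about 70% in these data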;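 further: luciferase from a UAS reporter driven by GAL4-VP16 transactivation; higher means less reporter light so more repression of VP16 activity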
Of the large screens only hits and unclear results are named; the others gave an inactive call (follow-up assays come after a bar, where shown).

Cc1ccc(Cc2c(-c3ccccc3)nc3c(C)cc(Br)cn23)cc1	none (no result: NR2E3 ag-2, Jurkat NFkB inh, JMJD2C inh, 697 NFkB inh)
CCCC#Cc1ccc2c(c1)COc1c3ccccc3nn1-2	none
CC(O)(c1ccc(F)c(F)c1)c1nc(-c2cc3ccccc3o2)cs1 (configuration not stated)	none (no result: NR2E3 ag-2, Jurkat NFkB inh, JMJD2C inh, 697 NFkB inh) | NR2E3 ag conf inactive | GAL4-VP16 luc inactive
Cc1ccc(NC(=O)CNC(=O)c2cccc(C)c2)nc1	none | NR2E3 ag conf 75.0 | GAL4-VP16 luc inactive
CC(C)OC(=O)C(=O)NNc1ccccc1	none | NR2E3 ag conf inactive | GAL4-VP16 luc inactive
COc1ccc(/C=N/Nc2cc(C)nc(-n3nc(C)cc3C)n2)cc1	NR2E3 ag-1 94 | NR2E3 ag conf inactive | GAL4-VP16 luc inactive
CCn1ncc([N+](=O)[O-])c1C(=O)Nc1ccc(C)c(C)c1	none
COC(=O)[C@@]1(Cc2ccc(F)cc2)[C@H]2c3cc(C(=O)N(C)C)n(CCN4CCOCC4)c3C[C@H]2CN1C(=O)c1ccccc1	none (no result: NR2E3 ag-2, Jurkat NFkB inh, JMJD2C inh, 697 NFkB inh)
O=C(CSc1ncccc1C(=O)O)Nc1ccc2c(c1)OCCO2	none | NR2E3 ag conf inactive | GAL4-VP16 luc inactive
COc1ccc(/C=N/Nc2nc(Nc3ccccc3)nc(N3CCCC3)n2)cc1[N+](=O)[O-]	none
CCc1ccccc1NC(=O)CN(C)C(=O)COC(=O)c1ccco1	none (no result: NR2E3 ag-2)
OC(c1ccc(Cl)c(F)c1)c1ncc(-c2ccc(F)cc2)[nH]1 (configuration not stated)	NR2E3 ag-1 80 (no result: NR2E3 ag-2, Jurkat NFkB inh, JMJD2C inh, 697 NFkB inh) | NR2E3 ag conf 78 | GAL4-VP16 luc inactive
Cc1ccc(-c2ocnc2C(=O)N2CCOCC2)cc1	none
CC(=O)N1CC(C)Sc2ccc(S(=O)(=O)NCCc3cccc(C)c3)cc21 (configuration not stated)	NR2E3 ag-1 79 | NR2E3 ag conf 77 | GAL4-VP16 luc inactive
Cc1csc2c(N3CCN(C(=S)Nc4ccc(F)cc4F)CC3)ncnc12	NR2E3 ag-1 90 | NR2E3 ag conf 97 | GAL4-VP16 luc 88
COc1cc(C2C=C(C34CC5CC(CC(C5)C3)C4)NC(=S)N2)cc(OC)c1OC (configuration not stated)	none
CCOC(=O)CC1C(=O)NCCN1c1nc2ccc(C)cn2c(=O)c1/C=C1\SC(=S)N(CC(C)C)C1=O (configuration not stated)	none (no result: GalR3 antag)
Cc1c(CN(C)C(=O)c2sc3cc(Cl)ccc3c2Cl)cnn1C	none | NR2E3 ag conf 72 | GAL4-VP16 luc inactive
O=C(NC1CCCC1)C(C1CC1)n1c(-c2ccnc3ccccc23)nc2ccccc21 (configuration not stated)	none (no result: NR2E3 ag-1, NR2E3 ag-2, Jurkat NFkB inh, JMJD2C inh, 697 NFkB inh)
O=C(Nc1ccc(OC(F)(F)F)cc1)N1CCN(c2ccnc3cc(Cl)ccc23)CC1	none | NR2E3 ag conf 94 | GAL4-VP16 luc inactive
O=C(COc1ccccc1O)Nc1ccccc1Cl	none
COc1ccc(S(=O)(=O)N2CCN(c3ccc(C)cc3C)CC2)cc1OC	none | NR2E3 ag conf 74.4 | GAL4-VP16 luc inactive
COc1ccc2c(c1)S/C(=C\C(=O)c1ccncc1)N2C	none
CCc1cccc(CC)c1NC(=O)/C(C#N)=C/c1ccccc1C(F)(F)F	NR2E3 ag-1 75.2 | NR2E3 ag conf inactive | GAL4-VP16 luc inactive
C/C(CC(C)(C)C1CCCCC1)=N\NC(N)=S	NR2E3 ag-1 80.7 | NR2E3 ag conf inactive | GAL4-VP16 luc inactive
COc1cc(/C=N/Nc2nc(Nc3ccccc3)nc(-n3nc(C)cc3C)n2)cc(OC)c1OC	none | NR2E3 ag conf inactive | GAL4-VP16 luc inactive
Cc1nc2cc(NCc3nc4ccccc4n3Cc3ccccc3)ccc2n1C	none | NR2E3 ag conf inactive | GAL4-VP16 luc inactive
Cc1ccc2nc(-c3ccccn3)c(NC3CCCC3)n2c1	none | NR2E3 ag conf inactive | GAL4-VP16 luc inactive
CCN1CCCC1CNC(=O)Cn1cc(C)c(=O)[nH]c1=O (configuration not stated)	none (no result: NR2E3 ag-2, Jurkat NFkB inh, JMJD2C inh, 697 NFkB inh)
COc1ccccc1C1CC(=O)Nc2cc3c(cc21)OCCO3 (configuration not stated)	none
Cc1ccc2oc(C(=O)NCC3CCOCC3)c(C)c2c1	none
Cc1ccc2c(C(=O)CN3CCC(C(N)=O)CC3)c(C)[nH]c2c1	none (no result: GalR3 antag)
CCOc1ccc(-c2nnn(CC(=O)NCc3ccco3)n2)cc1	none
CCN(CC)C(=O)CSc1nnc(-c2ccccn2)n1-c1ccc(C)c(C)c1	none
COc1ccc(OC)c(Nc2nc(-c3c(C)nc4ncccn34)cs2)c1	none | NR2E3 ag conf inactive | GAL4-VP16 luc inactive
COc1ccc(C(=O)Nc2ccc3c(c2)C(=O)c2ccccc2C3=O)cc1OC	none
COc1ccc(-c2cn3ccccc3n2)cc1	none
COc1ccc2nc(NC(=O)C(NS(=O)(=O)c3cccc4nsnc34)C(C)C)sc2c1 (configuration not stated)	none
Cc1ccsc1CN(C)CC(=O)Nc1ccccc1C(=O)NC1CC1	none (no result: NR2E3 ag-2)
N#Cc1c(-c2ccccc2)cc(-c2ccccc2)nc1SCCC(=O)O	none | NR2E3 ag conf 74.4 | GAL4-VP16 luc inactive
Cc1ccc(C)c(NC(=O)c2ccccc2NS(=O)(=O)c2cc([N+](=O)[O-])ccc2C)c1	NR2E3 ag-1 85 | NR2E3 ag conf 99 | GAL4-VP16 luc 89
CNC(=S)N/N=C/c1cc(Br)cc(Br)c1O	NR2E3 ag-1 89 | NR2E3 ag conf inactive | GAL4-VP16 luc inactive
Cc1ccc(-n2cc(-c3ccccc3)c3c(=O)[nH]cnc32)cc1	none
COC(=O)c1ccc(NC(=S)NCCCn2ccnc2)cc1	none
COc1cccc(NC(=O)Nc2ccc(Cc3ccncc3)cc2)c1	none | NR2E3 ag conf inactive | GAL4-VP16 luc inactive
O=C(Nc1ccc2ccccc2n1)c1ccc(Cl)cc1	none
O=C1C=C(O)c2cccc(O)c2C1=O	none (no result: JMJD2C inh)
CC(=O)Nc1ccc2nc(-c3cccn3C)[nH]c2c1	none
Cn1c(=O)c(-c2cc(Br)ccc2N)nc2ccccc21	none
Cc1ccc(-c2cc(=O)c3cc(F)ccc3[nH]2)cc1	none
CC(=O)N1CCN(c2ccc(Oc3ccc([N+](=O)[O-])c(C(F)(F)F)c3)cc2)CC1	NR2E3 ag-1 99.6 (no result: GalR3 antag) | NR2E3 ag conf 96.3 | GAL4-VP16 luc 80.5

Source: PubChem (several laboratories)
